Results collected from several papers.
Protocols differ between the studies behind these lines.
Cell line: Vero
Effect on: cell growth or viability

SMILES	method	time	IC50
CO[C@H]1[C@H](O[C@H]([C@H]2O[C@@H](n3ccc(=O)[nH]c3=O)[C@H](O)[C@@H]2O)[C@H](NCCCNC(=O)[C@@H](NC(=O)[C@@H](NC(=O)N[C@H](C(=O)O)C(C)C)[C@@H]2CCN=C(N)N2)[C@@H](O)C(C)C)C(=O)O)O[C@H](CN)[C@H]1O	WST-1		> 35 µM
COc1cccc2c1C(=O)c1c(O)c3c(c(O)c1C2=O)C[C@@](O)(C(=O)CO)C[C@@H]3O[C@H]1C[C@H](N)[C@H](O)[C@H](C)O1	MTT	72 h	2.1 µM
O=C1[C@H](CC[C@H](O)c2ccc(F)cc2)[C@@H](c2ccc(O)cc2)N1c1ccc(F)cc1	MTT	72 h	36.5 µg/mL
C/C(=N/NC(=O)c1cn(-c2ccccc2)nc1-c1ccccc1)c1c(O)cc(C)oc1=O	MTT	48 h	664 µM
O=C1C[C@@H](c2ccccc2)Oc2c(Cc3ccccc3O)c(O)c(Cc3ccccc3O)c(O)c21	MTT	72 h	48.7 µM
C[C@@H]1C[C@H]2[C@@H]3CCC4=CC(=O)C=C[C@]4(C)[C@@]3(F)[C@@H](O)C[C@]2(C)[C@@]1(O)C(=O)CO	MTT	48 h	80.1 µM
NC1=NN(C(=O)C=Cc2ccccc2)C(=O)C1N=Nc1ccccc1C(=O)O (stereo not shown)	MTT	72 h	59.7 µM
C/C(=N/NC(=O)c1cn(-c2ccccc2)nc1-c1ccc(Cl)cc1)c1c(O)cc(C)oc1=O	MTT	48 h	102 µM
CO[C@H]1[C@H](O[C@H]([C@H]2O[C@@H](n3ccc(=O)[nH]c3=O)[C@H](O)[C@@H]2O)[C@H](NCCCNC(=O)[C@@H](NC(=O)[C@@H](NC(=O)N[C@H](C(=O)O)C(C)C)[C@@H]2CCN=C(N)N2)[C@@H](OC(=O)CCCCCCCCCCCCN(O)C(=N)N)C(C)C)C(=O)O)O[C@H](CN)[C@H]1O	WST-1		> 35 µM
NC1=NC(=NS(=O)(=O)c2ccc(N)cc2)NC(=O)C1N=Nc1ccccc1C(=O)O (stereo not shown)	MTT	72 h	57.4 µM
